Laboratory results as given in ChEMBL document CHEMBL4043300, “2 H-1,2,3-Triazole-Based Dipeptidyl Nitriles: Potent, Selective, and Trypanocidal Rhodesain Inhibitors by Structure-Based Design” (J Med Chem, 2018).
Converted amounts (≈) assume the structure as drawn.

Tested on: not listed separately
Test: Octanol-water intrinsic distribution co-efficient, log D of the compound at 100 uM at pH 7.4 after 16 to 22 hrs by CAMDIS assay
Assay type: physicochemical
Settings: not given
How it was run: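 Octanol/aqueous buffer (pH 7.4) intrinsic distribution coefficient measured in the CAMDIS carrier-mediated distribution system.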

| Compound | logD at 100 µM |
| --- | --- |
| CC(C)n1ncc(C(=O)N[C@@H](Cc2ccc(OC(F)(F)F)c(Cl)c2)C(=O)NC2(C#N)CC2)n1 | 4.61 |
| N#CC1(NC(=O)[C@H](Cc2ccc(OC(F)(F)F)c(Cl)c2)NC(=O)c2cnn(-c3cccnc3)n2)CC1 | 3.7 |

Tested on: not listed separately
Test: Solubility of the compound at pH 6.5 by LYSA
Assay type: physicochemical
Settings: buffer
How it was run: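 Lyophilization solubility assay at pH 6.5.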

| Compound | solubility |
| --- | --- |
| CC(C)n1ncc(C(=O)N[C@@H](Cc2ccc(OC(F)(F)F)c(Cl)c2)C(=O)NC2(C#N)CC2)n1 | 4 µg/mL (≈ 8.25 µM) |
| N#CC1(NC(=O)[C@H](Cc2ccc(OC(F)(F)F)c(Cl)c2)NC(=O)c2cnn(-c3cccnc3)n2)CC1 | 4.2 µg/mL (≈ 8.08 µM) |

Target: Rhodesain (Trypanosoma brucei rhodesiense, UniProt Q95PM0)
Test: Inhibition of Trypanosoma brucei rhodesiense rhodesain using Cbz-Phe-Arg-AMC as substrate by fluorimetric method
Settings: not given
How it was run: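 Fluorescence-based assay run at 25 °C in 50 mM sodium acetate pH 5.5 with 5 mM EDTA, 200 mM NaCl and 0.005% Brij35. IC50 values were converted to Ki with the Cheng-Prusoff equation. Values are the average of two measurements, each done in duplicate.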

Chain of Rhodesain (Q95PM0 whole entry): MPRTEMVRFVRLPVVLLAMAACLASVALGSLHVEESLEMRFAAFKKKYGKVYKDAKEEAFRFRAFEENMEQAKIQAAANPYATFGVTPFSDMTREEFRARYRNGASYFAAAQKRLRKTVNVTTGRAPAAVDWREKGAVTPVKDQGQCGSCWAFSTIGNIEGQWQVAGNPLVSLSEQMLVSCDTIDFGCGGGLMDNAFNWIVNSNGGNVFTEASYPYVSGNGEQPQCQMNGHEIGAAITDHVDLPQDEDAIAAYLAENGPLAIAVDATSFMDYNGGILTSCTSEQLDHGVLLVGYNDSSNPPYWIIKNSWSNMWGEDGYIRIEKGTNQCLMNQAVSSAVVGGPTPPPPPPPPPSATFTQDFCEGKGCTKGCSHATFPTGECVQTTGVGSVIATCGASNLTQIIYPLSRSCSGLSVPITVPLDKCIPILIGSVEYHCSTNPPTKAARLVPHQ

| Compound | Ki |
| --- | --- |
| CC(C)n1ncc(C(=O)N[C@@H](Cc2ccc(OC(F)(F)F)c(Cl)c2)C(=O)NC2(C#N)CC2)n1 | 18 nM |
| N#CC1(NC(=O)[C@H](Cc2ccc(OC(F)(F)F)c(Cl)c2)NC(=O)c2cnn(-c3cccnc3)n2)CC1 | 36 nM |

Target: Procathepsin L (Homo sapiens, UniProt P07711)
Test: Inhibition of human CatL using Cbz-Phe-Arg-AMC as substrate measured over 30 mins by fluorimetric method
Settings: not given
How it was run: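 Human cathepsin L in a fluorimetric assay in 50 mM Tris pH 6.5, 5 mM EDTA, 200 mM NaCl, 0.005% Brij35 at 25 °C. Ki was calculated from IC50 by Cheng-Prusoff. Value is the average of two measurements, each in duplicate.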

Chain of Procathepsin L (P07711 whole entry): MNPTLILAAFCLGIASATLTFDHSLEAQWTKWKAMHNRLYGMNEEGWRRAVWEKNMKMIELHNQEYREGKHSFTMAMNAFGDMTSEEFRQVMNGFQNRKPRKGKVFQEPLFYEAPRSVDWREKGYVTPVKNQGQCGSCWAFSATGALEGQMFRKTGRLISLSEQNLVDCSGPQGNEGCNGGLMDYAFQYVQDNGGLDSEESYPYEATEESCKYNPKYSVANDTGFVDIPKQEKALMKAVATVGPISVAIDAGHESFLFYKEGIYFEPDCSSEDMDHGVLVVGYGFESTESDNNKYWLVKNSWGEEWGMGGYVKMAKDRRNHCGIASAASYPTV

| Compound | Ki |
| --- | --- |
| CC(C)n1ncc(C(=O)N[C@@H](Cc2ccc(OC(F)(F)F)c(Cl)c2)C(=O)NC2(C#N)CC2)n1 | 4 nM |
| N#CC1(NC(=O)[C@H](Cc2ccc(OC(F)(F)F)c(Cl)c2)NC(=O)c2cnn(-c3cccnc3)n2)CC1 | 353 nM |

Tested on: not listed separately
Test: Selectivity index, ratio of Ki for human CatL to Ki for Trypanosoma brucei rhodesiense rhodesain
Settings: not given
How it was run: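 Ki(hCatL)/Ki(RD). Fluorimetric assays at 25 °C: RD in 50 mM sodium acetate pH 5.5; hCatL in 50 mM Tris pH 6.5; both buffers with 5 mM EDTA, 200 mM NaCl, 0.005% Brij35. Ki derived from IC50 by Cheng-Prusoff. Each value is the mean of two measurements, each done in duplicate.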

| Compound | Ratio Ki |
| --- | --- |
| CC(C)n1ncc(C(=O)N[C@@H](Cc2ccc(OC(F)(F)F)c(Cl)c2)C(=O)NC2(C#N)CC2)n1 | 0.2 |
| N#CC1(NC(=O)[C@H](Cc2ccc(OC(F)(F)F)c(Cl)c2)NC(=O)c2cnn(-c3cccnc3)n2)CC1 | 10 |

Tested on: Trypanosoma brucei rhodesiense
Test: Antitrypanosomal activity against bloodstream form of Trypanosoma brucei rhodesiense STIB 900 assessed as parasite growth inhibition after 72 hrs by Alamar blue assay
Assay type: functional
Settings: STIB 900, 72 h
How it was run: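 Standard 72 h growth-inhibition assay with STIB 900 bloodstream trypomastigotes and Alamar Blue read-out. Value is the mean of at least 2 measurements.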

| Compound | IC50 |
| --- | --- |
| CC(C)n1ncc(C(=O)N[C@@H](Cc2ccc(OC(F)(F)F)c(Cl)c2)C(=O)NC2(C#N)CC2)n1 | 4 nM |
| N#CC1(NC(=O)[C@H](Cc2ccc(OC(F)(F)F)c(Cl)c2)NC(=O)c2cnn(-c3cccnc3)n2)CC1 | 1 nM |

Tested on: L6
Test: Cytotoxicity against rat L6 cells after 72 hrs by Alamar blue assay
Assay type: cell-based
Settings: L6, 72 h
How it was run: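 Rat skeletal myoblast L6 cells in an Alamar Blue growth-inhibition assay. Value is the mean of at least 2 measurements.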

| Compound | IC50 |
| --- | --- |
| CC(C)n1ncc(C(=O)N[C@@H](Cc2ccc(OC(F)(F)F)c(Cl)c2)C(=O)NC2(C#N)CC2)n1 | > 10000 nM |
| N#CC1(NC(=O)[C@H](Cc2ccc(OC(F)(F)F)c(Cl)c2)NC(=O)c2cnn(-c3cccnc3)n2)CC1 | > 10000 nM |

Tested on: not listed separately
Test: Intrinsic clearance in human liver microsomes at 2 uM after 30 mins in presence of NADPH by LC-MS/MS method
Assay type: ADME, microsome
Settings: read-out: CLH

| Compound | microsomal CLint at 2 µM |
| --- | --- |
| CC(C)n1ncc(C(=O)N[C@@H](Cc2ccc(OC(F)(F)F)c(Cl)c2)C(=O)NC2(C#N)CC2)n1 | 11 µL/min/mg |
| N#CC1(NC(=O)[C@H](Cc2ccc(OC(F)(F)F)c(Cl)c2)NC(=O)c2cnn(-c3cccnc3)n2)CC1 | < 10 µL/min/mg |

Tested on: not listed separately
Test: Intrinsic clearance in mouse liver microsomes at 2 uM after 30 mins in presence of NADPH by LC-MS/MS method
Assay type: ADME, microsome
Settings: read-out: CLH

| Compound | microsomal CLint at 2 µM |
| --- | --- |
| CC(C)n1ncc(C(=O)N[C@@H](Cc2ccc(OC(F)(F)F)c(Cl)c2)C(=O)NC2(C#N)CC2)n1 | 26 µL/min/mg |
| N#CC1(NC(=O)[C@H](Cc2ccc(OC(F)(F)F)c(Cl)c2)NC(=O)c2cnn(-c3cccnc3)n2)CC1 | 11 µL/min/mg |

Tested on: not listed separately
Test: Permeability of the compound after 15 hrs by PAMPA
Assay type: physicochemical
Settings: read-out: permeability

| Compound | Papp at 15 h |
| --- | --- |
| CC(C)n1ncc(C(=O)N[C@@H](Cc2ccc(OC(F)(F)F)c(Cl)c2)C(=O)NC2(C#N)CC2)n1 | 0.138 ×10⁻⁶ cm/s |
| N#CC1(NC(=O)[C@H](Cc2ccc(OC(F)(F)F)c(Cl)c2)NC(=O)c2cnn(-c3cccnc3)n2)CC1 | 0.447 ×10⁻⁶ cm/s |

Target: Cytochrome P450 3A4 (Homo sapiens, UniProt P08684)
Test: Inhibition of CYP3A4 in human liver microsomes using DBF as substrate by fluorescence assay
Assay type: ADME
Settings: not given
How it was run: (§1)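 Human liver microsomes with CYP-selective substrate metabolism reactions for 2C9, 2D6 and 3A4.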

Chain of Cytochrome P450 3A4 (P08684 whole entry): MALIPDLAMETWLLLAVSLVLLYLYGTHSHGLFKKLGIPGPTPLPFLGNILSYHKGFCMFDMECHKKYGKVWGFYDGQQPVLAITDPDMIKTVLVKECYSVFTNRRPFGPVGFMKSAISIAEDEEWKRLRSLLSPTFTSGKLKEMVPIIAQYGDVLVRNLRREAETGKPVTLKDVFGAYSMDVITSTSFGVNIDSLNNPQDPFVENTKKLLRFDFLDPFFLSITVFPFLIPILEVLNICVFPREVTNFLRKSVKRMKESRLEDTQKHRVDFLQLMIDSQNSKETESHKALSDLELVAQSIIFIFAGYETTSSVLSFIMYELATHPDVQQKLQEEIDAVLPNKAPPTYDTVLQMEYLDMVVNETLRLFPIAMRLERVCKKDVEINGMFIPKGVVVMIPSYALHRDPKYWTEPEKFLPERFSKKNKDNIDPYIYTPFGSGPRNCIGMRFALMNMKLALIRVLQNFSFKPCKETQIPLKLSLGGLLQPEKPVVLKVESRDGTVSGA

| Compound | IC50 |
| --- | --- |
| N#CC1(NC(=O)[C@H](Cc2ccc(OC(F)(F)F)c(Cl)c2)NC(=O)c2cnn(-c3cccnc3)n2)CC1 | 8000 nM |

Target: Cytochrome P450 2D6 (Homo sapiens, UniProt P10635)
Test: Inhibition of CYP2D6 in human liver microsomes using AMMC as substrate by fluorescence assay
Assay type: ADME
Settings: not given
How it was run: as §1

Chain of Cytochrome P450 2D6 (P10635 whole entry): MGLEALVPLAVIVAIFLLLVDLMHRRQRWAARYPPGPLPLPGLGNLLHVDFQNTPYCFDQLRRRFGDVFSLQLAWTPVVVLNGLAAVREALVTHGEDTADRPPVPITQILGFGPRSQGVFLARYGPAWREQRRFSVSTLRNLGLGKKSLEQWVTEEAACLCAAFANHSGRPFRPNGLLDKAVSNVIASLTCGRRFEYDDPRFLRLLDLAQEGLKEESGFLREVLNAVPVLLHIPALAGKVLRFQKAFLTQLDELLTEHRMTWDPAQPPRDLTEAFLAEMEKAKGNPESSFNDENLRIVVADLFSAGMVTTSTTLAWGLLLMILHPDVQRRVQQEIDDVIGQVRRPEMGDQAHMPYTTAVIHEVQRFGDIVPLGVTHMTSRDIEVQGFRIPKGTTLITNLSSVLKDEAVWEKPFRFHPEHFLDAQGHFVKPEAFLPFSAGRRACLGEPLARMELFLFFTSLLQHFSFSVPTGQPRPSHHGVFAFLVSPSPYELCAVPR

| Compound | IC50 |
| --- | --- |
| N#CC1(NC(=O)[C@H](Cc2ccc(OC(F)(F)F)c(Cl)c2)NC(=O)c2cnn(-c3cccnc3)n2)CC1 | 2000 nM |

Target: Cytochrome P450 2C9 (Homo sapiens, UniProt P11712)
Test: Inhibition of CYP2C9 in human liver microsomes using MFC as substrate by fluorescence assay
Assay type: ADME
Settings: not given
How it was run: as §1

Chain of Cytochrome P450 2C9 (P11712 whole entry): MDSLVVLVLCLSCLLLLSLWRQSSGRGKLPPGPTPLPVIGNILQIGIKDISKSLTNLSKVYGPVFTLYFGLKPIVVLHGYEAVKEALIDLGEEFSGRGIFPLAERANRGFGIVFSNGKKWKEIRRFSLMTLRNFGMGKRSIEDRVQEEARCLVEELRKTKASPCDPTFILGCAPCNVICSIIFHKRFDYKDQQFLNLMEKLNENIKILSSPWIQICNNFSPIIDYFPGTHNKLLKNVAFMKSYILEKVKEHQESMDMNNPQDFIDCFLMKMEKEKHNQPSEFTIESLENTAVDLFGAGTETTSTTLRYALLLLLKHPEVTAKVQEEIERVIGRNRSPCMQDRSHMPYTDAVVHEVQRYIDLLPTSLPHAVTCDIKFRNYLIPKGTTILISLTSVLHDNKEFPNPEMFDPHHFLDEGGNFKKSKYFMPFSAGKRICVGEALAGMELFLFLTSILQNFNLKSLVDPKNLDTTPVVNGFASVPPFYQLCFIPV

| Compound | IC50 |
| --- | --- |
| N#CC1(NC(=O)[C@H](Cc2ccc(OC(F)(F)F)c(Cl)c2)NC(=O)c2cnn(-c3cccnc3)n2)CC1 | 7000 nM |

Tested on: not listed separately
Test: Half life in C57BL/6J mouse at 1.5 mg/kg, iv as bolus dose by LC-MS/MS analysis
Assay type: ADME, organism-based
Settings: in vivo
How it was run: (§2)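 Mice given single i.v. dose in N-methylpyrrolidinone / 40% (v/v) aqueous hydroxypropyl-γ-cyclodextrin (30/70 v/v). Blood into K₂EDTA at 5 min, 15 min, 30 min, 1, 2, 4, 8 h, sublingually or by terminal cardiac puncture under isoflurane. Plasma spun at 3000 × g, 5 min, 4 °C, stored at -20 °C. Plasma levels by LC–MS/MS; parameters by non-compartmental analysis.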

| Compound | half-life |
| --- | --- |
| CC(C)n1ncc(C(=O)N[C@@H](Cc2ccc(OC(F)(F)F)c(Cl)c2)C(=O)NC2(C#N)CC2)n1 | 1.53 h |
| N#CC1(NC(=O)[C@H](Cc2ccc(OC(F)(F)F)c(Cl)c2)NC(=O)c2cnn(-c3cccnc3)n2)CC1 | 0.94 h |

Tested on: not listed separately
Test: Clearance in C57BL/6J mouse at 1.5 mg/kg, iv as bolus dose by LC-MS/MS analysis
Assay type: ADME, organism-based
Settings: in vivo
How it was run: as §2

| Compound | clearance |
| --- | --- |
| CC(C)n1ncc(C(=O)N[C@@H](Cc2ccc(OC(F)(F)F)c(Cl)c2)C(=O)NC2(C#N)CC2)n1 | 32.9 mL/min/kg |
| N#CC1(NC(=O)[C@H](Cc2ccc(OC(F)(F)F)c(Cl)c2)NC(=O)c2cnn(-c3cccnc3)n2)CC1 | 22.6 mL/min/kg |

Tested on: not listed separately
Test: Volume of distribution at steady state in C57BL/6J mouse at 1.5 mg/kg, iv as bolus dose by LC-MS/MS analysis
Assay type: ADME, organism-based
Settings: in vivo, read-out: Vdss
How it was run: as §2

| Compound | Vd |
| --- | --- |
| CC(C)n1ncc(C(=O)N[C@@H](Cc2ccc(OC(F)(F)F)c(Cl)c2)C(=O)NC2(C#N)CC2)n1 | 3 L/kg |
| N#CC1(NC(=O)[C@H](Cc2ccc(OC(F)(F)F)c(Cl)c2)NC(=O)c2cnn(-c3cccnc3)n2)CC1 | 0.8 L/kg |

Tested on: not listed separately
Test: Unbound fraction in human plasma
Assay type: ADME, cell-free
Settings: not given

| Compound | fraction unbound |
| --- | --- |
| CC(C)n1ncc(C(=O)N[C@@H](Cc2ccc(OC(F)(F)F)c(Cl)c2)C(=O)NC2(C#N)CC2)n1 | 0.0826 |
| N#CC1(NC(=O)[C@H](Cc2ccc(OC(F)(F)F)c(Cl)c2)NC(=O)c2cnn(-c3cccnc3)n2)CC1 | 0.0395 |
